Measured values from ChEMBL document CHEMBL1152877, “Studies on depigmenting activities of dihydroxyl benzamide derivatives containing adamantane moiety” (Bioorg Med Chem Lett, 2009).

Key:
Tyrosinase = target: T1, Tyrosinase (Agaricus bisporus, UniProt O42713); experiment: Inhibition of mushroom tyrosinase activity after 20 mins
T1 sequence (O42713 whole entry): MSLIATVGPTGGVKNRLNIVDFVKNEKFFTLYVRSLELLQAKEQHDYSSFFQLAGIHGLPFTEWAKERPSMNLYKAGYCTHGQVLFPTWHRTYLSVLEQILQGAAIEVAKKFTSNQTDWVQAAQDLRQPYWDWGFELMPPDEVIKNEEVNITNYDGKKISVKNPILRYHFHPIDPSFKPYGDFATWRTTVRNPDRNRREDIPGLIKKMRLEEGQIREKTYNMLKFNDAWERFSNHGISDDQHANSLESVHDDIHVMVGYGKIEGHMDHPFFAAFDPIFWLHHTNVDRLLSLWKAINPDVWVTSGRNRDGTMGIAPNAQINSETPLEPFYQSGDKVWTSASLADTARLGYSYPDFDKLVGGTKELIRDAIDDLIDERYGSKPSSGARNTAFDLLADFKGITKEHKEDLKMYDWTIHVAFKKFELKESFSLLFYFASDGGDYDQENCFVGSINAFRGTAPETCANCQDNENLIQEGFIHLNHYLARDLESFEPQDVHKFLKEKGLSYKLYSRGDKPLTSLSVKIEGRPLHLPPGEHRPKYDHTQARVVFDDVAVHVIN
Outline: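 Mushroom tyrosinase (2100 U/ml stock in 0.05 M phosphate pH 6.5) with 1.5 mM tyrosine stock in 0.1 M phosphate buffer pH 6.5; incubated 20 min at 37 °C, read on microplate reader. IC50 = concentration inhibiting 50% of enzyme activity, from logarithmic concentration-inhibition curves, mean of three experiments.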

[1] = Cytotoxicity against C57BL/6J mouse Melan-a cells assessed as cell survival at 50 uM by modified crystal violet assay; format: cell-based; conditions: read-out: Survival
Outline: (§1)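 Murine melan-a melanocytes (from C57BL/6 J mice) seeded at 2 × 10⁵ cells/ml, compound added in triplicate; medium changed daily over 4 d culture. Viability by modified crystal violet: PBS wash, 0.1% crystal violet in 10% ethanol 5 min at room temperature, four distilled-water rinses, retained dye extracted with 95% ethanol 10 min at room temperature. Reported as % survival at the stated concentration.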

Melan-a = experiment: Inhibition of melanin formation in C57BL/6J mouse Melan-a cells; format: functional, cell-based
Outline: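 Murine melan-a melanocytes (C57BL/6J origin) seeded at 2 × 10⁵ cells/ml, compounds added in triplicate; medium changed daily, 4 d culture. Cells lysed in 1 N NaOH, relative melanin read at 400 nm. IC50 from logarithmic concentration-inhibition curves, means of three experiments. Viability by crystal violet (0.1% in 10% ethanol, 5 min RT; extracted with 95% ethanol 10 min).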

[2] = Cytotoxicity against C57BL/6J mouse Melan-a cells assessed as cell survival at 10 uM by modified crystal violet assay
[3] = Cytotoxicity against C57BL/6J mouse Melan-a cells assessed as cell survival at 30 uM by modified crystal violet assay; format: cell-based; conditions: read-out: Survival; outline: as §1
[4] = Cytotoxicity against C57BL/6J mouse Melan-a cells assessed as cell survival at 80 uM by modified crystal violet assay; format: cell-based; conditions: read-out: Survival; outline: as §1
[5] = Cytotoxicity against C57BL/6J mouse Melan-a cells assessed as cell survival at 20 uM by modified crystal violet assay; format: cell-based; conditions: read-out: Survival; outline: as §1

Row | Structure (SMILES) | IC50 (Tyrosinase) | viability at 50 µM [1] | IC50 (Melan-a) | viability at 10 µM [2] | viability at 30 µM [3] | viability at 80 µM [4] | viability at 20 µM [5]
1 | O=C(NC12CC3CC(CC(C3)C1)C2)c1ccc(O)cc1O | > 200 µM | 99.2% | 34.1 µM |  |  |  | 
2 | Oc1ccc(O)cc1 [HYDROQUINONE] | 9.81 µM |  | 3.97 µM | 87.3% |  |  | 
3 | O=C(NC12CC3CC(CC(C3)C1)C2)c1cc(O)cc(O)c1 | > 200 µM |  | 12.5 µM |  | 91.3% |  | 
4 | CCCCc1ccc(O)cc1O [RUCINOL] | 0.15 µM |  | 21.6 µM |  |  | 98.2% | 
5 | O=C(NC12CC3CC(CC(C3)C1)C2)c1cccc(O)c1O | > 200 µM |  | 0.73 µM |  |  |  | 96.2%
6 | O=C(NC12CC3CC(CC(C3)C1)C2)c1ccc(O)c(O)c1 | > 200 µM |  | 1.25 µM |  | 95.2% |  | 
7 | Oc1ccc(C23CC4CC(CC(C4)C2)C3)c(O)c1 | 0.9 µM |  | 8.82 µM |  |  |  | 91.7%
8 | O=C(NC12CC3CC(CC(C3)C1)C2)c1cc(O)ccc1O | > 200 µM |  | 9.82 µM |  |  |  | 99.1%
